Data on twelve compounds can be found in ChEMBL document CHEMBL1141523, “A new Heck reaction modification using ketone Mannich bases as enone precursors: parallel synthesis of anti-leishmanial chalcones” (Bioorg Med Chem Lett, 2008).

Bounds are passed on as bounds.

Data set [1] concerns Leishmania donovani. Briefly: Antileishmanial activity against axenic Leishmania donovani amastigotes at 15 uM by Alamar Blue assay. Type of data set: functional. The essentials:
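L. donovani axenic amastigotes (5.0 × 10^5 cells/ml) were added to an equal volume of compound made up at twice the final concentration in complete amastigote medium with 1% DMSO, giving a 15 µM single-concentration screen. Plates were incubated 24 h at 37 °C in 5% CO2, then alamarBlue was added for 24 h more. Fluorescence was read at ex 544 nm, em 590 nm. Medium ± DMSO served as 0% inhibition, with triplicate wells.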
Background: Alamar Blue is a resazurin reagent that responds to reducing activity.

The subject of data set [2] is Leishmania donovani. In words: Antileishmanial activity against axenic Leishmania donovani amastigotes by Alamar Blue assay. Type of data set: functional, organism-based. The essentials: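 Dose-response GI50 (50% growth inhibition) was run on axenic L. donovani amastigotes (5.0 × 10^5 cells/ml) mixed 1:1 with compound at twice the final concentration in amastigote medium with 1% DMSO. Incubation was 24 h at 37 °C in 5% CO2, plus 24 h with alamarBlue, then fluorescence at 544/590 nm. Medium ± DMSO was taken as 0% inhibition. Triplicate wells were used, with duplicate or single experiments ± standard error.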

The test system of the next data set is THP-1. In words: Cytotoxicity against human THP1 cells at 1 uM after 48 hrs by Alamar Blue assay. As to conditions: thp-1, 48 h. Type of data set: cell-based. The gist of the method:
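THP-1 macrophages in complete RPMI-1640 (8 × 10^5 cells/ml) were added to an equal volume of compound, stated as 2 µM in complete medium with 1% DMSO. Triplicate wells were incubated 48 h at 37 °C in 5% CO2. AlamarBlue was then added for 3 h and fluorescence was read. Medium with and without DMSO served as 0% inhibition controls.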

Data set [3] deals with Leishmania donovani. In words: Antileishmanial activity against axenic Leishmania donovani amastigotes at 1 uM by Alamar Blue assay. Type of data set: functional.

Broadly, the inhibition is how much of the control response was suppressed. High values mean strong suppression, low ones little suppression. As usually defined, the IC50 is the concentration needed to halve the response being measured. As for `COc1ccc(C(=O)/C=C/c2cccc3ccccc23)cc1`, at 15 µM the inhibition with Leishmania donovani [1] was 51%. Moreover, the IC50 in the data set with Leishmania donovani [2] (in the assay text read “by tetrazolium dye-based assay” for “by Alamar Blue assay”) was more than 200 µM.
In the data set with Leishmania donovani [1], `O=C(/C=C/c1ccc(NC(=O)c2ccccc2)cc1)c1ccc(Cl)cc1` came in with an inhibition at 15 µM of 59.8%.
One may read the GI50 as the concentration that inhibits growth by half. On to `O=C(Nc1ccc(/C=C/C(=O)c2cccs2)cc1)c1ccccc1`, for which the inhibition at 15 µM with Leishmania donovani [1] is 95.3%. The same compound displayed a GI50 in the data set with Leishmania donovani [2] of 5.5 µM. In the data set on THP-1, the Activity is on record as 6%.
The corresponding values for `O=C(Nc1ccc(/C=C/C(=O)c2ccco2)cc1)c1ccccc1` are 92.4%, 6 µM and 0%.
For the compound `CC(=O)c1ccc(/C=C/C(=O)c2ccccc2)cc1`, the inhibition at 15 µM with Leishmania donovani [1] is 93.6%. In the data set on Leishmania donovani [2], this compound returned a GI50 of 5.6 µM. The compound further returned an Activity in the data set on THP-1 of 45.7%.
For `O=C(/C=C/c1ccc(Oc2ccccc2)nc1)c1ccccc1`, testing at 15 µM in the data set with Leishmania donovani [1] gave an inhibition of 63.7%.
The same measure, in the same setting: then `COc1ccc(C(=O)/C=C/c2ccc(Oc3ccccc3)nc2)cc1`, with 42%.
Same read-out and setting: next, `COc1ccc(C(=O)/C=C/c2ccc(NC(=O)c3ccccc3)cc2)cc1`: 2.1%.
In the data set with Leishmania donovani [1], `O=C(/C=C/c1ccc(NC(=O)c2ccccc2)cc1)c1cccnc1` registered an inhibition at 15 µM of 98.7%. In addition, the GI50 with Leishmania donovani [2] amounted to 2.5 µM. In the data set on THP-1, this compound returned an Activity of 0%.
The compound `O=C(/C=C/c1ccc(NC(=O)c2ccccc2)cc1)c1ccccc1` returned an inhibition at 15 µM with Leishmania donovani [1] of 91.6%. The same compound gave a GI50 with Leishmania donovani [2] of 7.6 µM. The same compound yielded an Activity in the data set on THP-1 of 37%.
Regarding `COc1ccc(C(=O)/C=C/c2ccc(NC(C)=O)cc2)cc1`, in the data set on Leishmania donovani [1], the inhibition at 15 µM was 54.7%.
Consider `C[C@@H]1[C@H](O)[C@@H](C)/C=C/C=C/C=C/C=C/C=C/C=C/C=C/[C@H](O[C@@H]2O[C@H](C)[C@@H](O)[C@H](N)[C@@H]2O)C[C@@H]2O[C@](O)(C[C@@H](O)C[C@@H](O)[C@H](O)CC[C@@H](O)C[C@@H](O)CC(=O)O[C@H]1C)C[C@H](O)[C@H]2C(=O)O` [AMPHOTERICIN B], for which the inhibition at 15 µM in the data set on Leishmania donovani [1] turned out to be 99%. Also, in the data set on Leishmania donovani [3], the inhibition at 1 µM was more than 90%.
